The results in this text go back to paper PMC7906539 (Medicinal chemistry research : an international journal for …, 2020).

In general, IC50 refers to the concentration that inhibits the measured activity by half.

The target of data set [1] is His-mHtt and GST-CaM (CaM–mHtt interaction) (Homo sapiens, UniProt P0DP23+P42858). Briefly: CaM/mHtt AlphaScreen binding assay. Conditions: for IC50: read-out: AlphaScreen CaM–mHtt, IC50, triplicate. In a few lines:
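His-mHtt (10 nM) preincubated 30 min with test compound, then GST-CaM (10 nM) added for 60 min at room temperature. Ni-chelate acceptor (10 μg/mL) and glutathione donor beads (15 μg/mL) are added for 2 h, then Alpha counts are read. Final 300–0.002 μM, triplicate; % inhibition normalized to DMSO controls.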
On the technique in general: In Alpha technology, singlet oxygen from a donor bead excites a nearby acceptor bead.

For data set [2], the system named is SH-SY5Y cells. The data set can be described thus: Cytotoxicity assay. It counts as cell-based. Conditions: for Cytotoxicity (SH-SY5Y cells, 24 h): 24 h incubation, CellTiter-Glo; for Cytotoxicity (SH-SY5Y cells, 24 h) / Cytotoxicity as stated in text: SH-SY5Y cells; for Cytotoxicity as stated in text: approximate value for both enantiomers. In a few lines:
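SH-SY5Y cells seeded at 6000/well in 1:1 EMEM/F12 with 10% FBS. Exposure 24 h at 37 °C, then CellTiter-Glo luminescence read. Percent cytotoxicity normalized to DMSO controls.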
(In general: In ATP-based viability assays light output follows the ATP content of the culture.)

Data set [3] relates to calcium/CaM-dependent kinase 2γ (CaMK2γ). The data set can be described thus: CaM-dependent kinase assay. It counts as biochemical, Human. To be noted: single concentration of 100 μM, in the presence of CaM. The method in brief: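 ADP-Glo reaction with CaMK2γ (12 ng), 25 μM ATP and Autocamtide-2 substrate, carried out with CaM present. Test compound is at a single 100 μM from DMSO; incubation 60 min at room temperature. Luminescent readout gives percent enzyme activity relative to the reaction without compound. Run three times with at least two replicates per experiment; mean ± SEM.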

Data set [4] has as its target death-associate protein kinase 1 (DAPK1) (Homo sapiens, UniProt P53355). Briefly: CaM-dependent kinase assay. It counts as biochemical. To be noted: single concentration of 100 μM, in the presence of CaM. In a few lines: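 Recombinant DAPK1 (25 ng), run with ADP-Glo at 5 μM ATP with native swine myelin basic protein as substrate, in the presence of CaM. Test compound is added at a single 100 μM (DMSO) and reacted 60 min at room temperature. Luminescence is read, and activity is expressed as percent of the no-compound reaction. Three experiments, ≥2 replicates each; mean ± SEM.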

Sequence of death-associate protein kinase 1 (DAPK1) (P53355 1-363): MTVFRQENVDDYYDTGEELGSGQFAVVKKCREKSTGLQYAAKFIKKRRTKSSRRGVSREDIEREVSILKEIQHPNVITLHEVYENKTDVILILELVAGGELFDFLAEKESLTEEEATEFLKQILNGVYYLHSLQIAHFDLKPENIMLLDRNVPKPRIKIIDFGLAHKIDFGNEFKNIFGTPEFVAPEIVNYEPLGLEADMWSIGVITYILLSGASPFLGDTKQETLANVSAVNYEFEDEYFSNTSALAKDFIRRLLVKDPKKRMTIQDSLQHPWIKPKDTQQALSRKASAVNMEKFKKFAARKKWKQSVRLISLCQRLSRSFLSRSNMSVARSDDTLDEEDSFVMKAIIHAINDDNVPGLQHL
Sequence of His-mHtt and GST-CaM (CaM–mHtt interaction) (P42858 whole entry, one chain of several): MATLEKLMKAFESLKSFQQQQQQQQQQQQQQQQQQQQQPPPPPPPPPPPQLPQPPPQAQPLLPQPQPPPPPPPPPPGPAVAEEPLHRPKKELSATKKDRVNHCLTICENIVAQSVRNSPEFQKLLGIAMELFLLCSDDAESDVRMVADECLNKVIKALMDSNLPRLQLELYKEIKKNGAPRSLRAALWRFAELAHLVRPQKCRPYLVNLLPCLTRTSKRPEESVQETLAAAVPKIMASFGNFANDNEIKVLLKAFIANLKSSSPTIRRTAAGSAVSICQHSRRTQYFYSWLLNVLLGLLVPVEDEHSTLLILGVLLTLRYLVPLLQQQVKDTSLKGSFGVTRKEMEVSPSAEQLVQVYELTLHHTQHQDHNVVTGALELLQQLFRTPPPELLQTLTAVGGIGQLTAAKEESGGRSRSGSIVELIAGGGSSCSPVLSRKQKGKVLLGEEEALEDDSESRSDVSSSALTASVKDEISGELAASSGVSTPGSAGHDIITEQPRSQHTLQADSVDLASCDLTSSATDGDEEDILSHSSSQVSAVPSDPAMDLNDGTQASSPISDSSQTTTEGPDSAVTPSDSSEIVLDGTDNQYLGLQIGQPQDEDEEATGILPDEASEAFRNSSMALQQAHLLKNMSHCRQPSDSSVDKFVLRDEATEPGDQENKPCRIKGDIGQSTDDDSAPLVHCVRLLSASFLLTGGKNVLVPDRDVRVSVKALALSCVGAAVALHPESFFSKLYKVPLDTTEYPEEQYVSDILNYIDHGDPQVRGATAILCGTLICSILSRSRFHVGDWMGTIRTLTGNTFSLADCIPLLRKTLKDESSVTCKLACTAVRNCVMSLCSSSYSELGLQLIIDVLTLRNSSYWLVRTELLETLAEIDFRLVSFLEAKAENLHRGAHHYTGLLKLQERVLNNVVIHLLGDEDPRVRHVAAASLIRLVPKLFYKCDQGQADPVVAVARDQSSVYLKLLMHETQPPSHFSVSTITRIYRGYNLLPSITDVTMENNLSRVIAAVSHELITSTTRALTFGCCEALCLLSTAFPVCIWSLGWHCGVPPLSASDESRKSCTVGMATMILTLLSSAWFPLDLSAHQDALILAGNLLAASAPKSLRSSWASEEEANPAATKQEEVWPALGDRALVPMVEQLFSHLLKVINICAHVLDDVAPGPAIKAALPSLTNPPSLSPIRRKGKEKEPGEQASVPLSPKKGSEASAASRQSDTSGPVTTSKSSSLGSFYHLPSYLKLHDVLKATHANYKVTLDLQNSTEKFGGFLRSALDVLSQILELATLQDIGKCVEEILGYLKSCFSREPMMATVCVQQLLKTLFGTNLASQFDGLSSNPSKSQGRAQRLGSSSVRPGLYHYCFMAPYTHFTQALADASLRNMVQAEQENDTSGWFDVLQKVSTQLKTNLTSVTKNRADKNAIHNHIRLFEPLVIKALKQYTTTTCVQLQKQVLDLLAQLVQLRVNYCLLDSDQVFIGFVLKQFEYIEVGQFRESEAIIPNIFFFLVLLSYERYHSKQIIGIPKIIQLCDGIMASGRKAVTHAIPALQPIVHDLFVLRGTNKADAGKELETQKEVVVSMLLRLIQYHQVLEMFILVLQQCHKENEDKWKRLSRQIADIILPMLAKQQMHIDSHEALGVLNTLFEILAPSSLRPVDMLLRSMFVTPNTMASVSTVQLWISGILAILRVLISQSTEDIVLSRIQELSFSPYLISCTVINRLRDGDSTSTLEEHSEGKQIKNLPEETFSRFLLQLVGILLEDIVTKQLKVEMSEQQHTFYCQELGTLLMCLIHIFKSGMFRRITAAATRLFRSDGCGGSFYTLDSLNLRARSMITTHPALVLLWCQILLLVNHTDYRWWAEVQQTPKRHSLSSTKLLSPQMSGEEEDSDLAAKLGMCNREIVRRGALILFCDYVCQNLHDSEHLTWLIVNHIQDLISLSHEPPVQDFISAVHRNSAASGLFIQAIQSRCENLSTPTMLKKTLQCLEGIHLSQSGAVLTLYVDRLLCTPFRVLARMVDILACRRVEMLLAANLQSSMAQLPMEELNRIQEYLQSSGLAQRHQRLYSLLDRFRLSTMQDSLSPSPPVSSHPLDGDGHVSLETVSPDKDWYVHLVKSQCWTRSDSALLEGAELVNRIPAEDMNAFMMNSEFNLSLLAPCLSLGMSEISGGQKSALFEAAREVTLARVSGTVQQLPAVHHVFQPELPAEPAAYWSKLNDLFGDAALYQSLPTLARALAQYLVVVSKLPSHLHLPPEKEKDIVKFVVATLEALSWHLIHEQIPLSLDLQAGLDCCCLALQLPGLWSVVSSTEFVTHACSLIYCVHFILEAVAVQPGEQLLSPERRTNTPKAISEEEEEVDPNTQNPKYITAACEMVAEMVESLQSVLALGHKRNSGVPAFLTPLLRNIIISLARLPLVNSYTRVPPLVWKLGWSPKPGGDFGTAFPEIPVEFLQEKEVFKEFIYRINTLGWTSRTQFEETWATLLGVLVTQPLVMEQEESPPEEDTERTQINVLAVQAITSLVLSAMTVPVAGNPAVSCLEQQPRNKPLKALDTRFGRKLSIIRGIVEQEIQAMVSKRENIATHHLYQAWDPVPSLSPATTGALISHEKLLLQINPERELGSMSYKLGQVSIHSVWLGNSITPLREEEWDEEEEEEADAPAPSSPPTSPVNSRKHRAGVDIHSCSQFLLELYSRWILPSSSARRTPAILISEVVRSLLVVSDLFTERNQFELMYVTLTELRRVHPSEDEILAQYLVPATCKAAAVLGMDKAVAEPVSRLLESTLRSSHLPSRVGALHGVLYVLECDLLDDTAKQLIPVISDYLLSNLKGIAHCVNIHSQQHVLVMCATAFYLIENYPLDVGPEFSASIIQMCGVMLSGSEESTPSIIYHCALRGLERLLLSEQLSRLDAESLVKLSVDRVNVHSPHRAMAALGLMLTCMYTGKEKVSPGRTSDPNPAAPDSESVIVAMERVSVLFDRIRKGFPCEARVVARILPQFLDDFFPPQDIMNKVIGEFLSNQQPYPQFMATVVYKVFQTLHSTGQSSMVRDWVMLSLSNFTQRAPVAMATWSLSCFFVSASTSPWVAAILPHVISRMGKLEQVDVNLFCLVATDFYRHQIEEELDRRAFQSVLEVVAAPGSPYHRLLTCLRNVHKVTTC

Turning to `C=C1CCN([C@@H](CC(C)C)C(=O)NCc2ccc(Cl)c(Cl)c2)S(=O)(=O)c2ccccc21` [Compound 9a], in data set [1], the “Disruption of mHtt-CaM PPI (in words)” value is given as “retained activity” and the half-inhibitory concentration (IC50) came out at 1.03 µM. Moreover, in data set [2], the “Toxicity to SH-SY5Y cells (in words)” value is “no measurable toxicity” and the “Cytotoxicity (SH-SY5Y cells, 24 h)” value was more than 300 µM.

As for `C=C1CCN([C@@H](CC(C)C)C(=O)NCc2ccccc2)S(=O)(=O)c2ccccc21` [Compound 9b], the 50% inhibitory concentration (IC50) in data set [1] turned out to be 12.4 µM. In addition, in data set [2], the “Cytotoxicity (SH-SY5Y cells, 24 h)” value was more than 300 µM.

Turning to `C=C1CCN([C@@H](CC(C)C)C(=O)NCc2ccc(Cl)cc2)S(=O)(=O)c2ccccc21` [Compound 9c, (S)-N-(4-Chlorobenzyl)-4-methyl-2-(5-methylene-1,1-dioxido-4,5-dihydrobenzo[f][1,2]thiazepin-2(3H)-yl) pentanamide], the “Inhibition of CaMK2γ enzyme activity (in words)” value in data set [3] was “did not significantly inhibit”. The IC50 in data set [1] stood at 2.8 µM. Besides, in data set [4], the “Inhibition of DAPK1 enzyme activity (in words)” value was “did not significantly inhibit”. In addition, in data set [2], the “Cytotoxicity (SH-SY5Y cells, 24 h)” value worked out at 94 ± 3 µM and the “Cytotoxicity as stated in text” value is on record as “ca. 90 pM”.

For the compound `C=C1CCN([C@@H](CC(C)C)C(=O)NCc2ccc(C)cc2)S(=O)(=O)c2ccccc21` [Compound 9e, (S)-4-Methyl-N-(4-methylbenzyl)-2-(5-methylene-1,1-dioxido-4,5-dihydrobenzo[f][1,2]thiazepin-2(3H)-yl) pentanamide], the IC50 in data set [1] came out at 15 µM. The “Cytotoxicity (SH-SY5Y cells, 24 h)” value in data set [2] is 102 ± 7 µM.

As to `C=C1CCN([C@@H](CC(C)C)C(=O)NCc2ccc(OC)cc2)S(=O)(=O)c2ccccc21` [Compound 9f, (S)-N-(4-Methoxybenzyl)-4-methyl-2-(5-methylene-1,1-dioxido-4,5-dihydrobenzo[f][1,2]thiazepin-2(3H)-yl) pentanamide], in data set [1], the “Disruption of mHtt-CaM PPI (in words)” value is on record as “lost all mHtt-CaM disruption activity” and the IC50 was more than 300 µM. The “Cytotoxicity (SH-SY5Y cells, 24 h)” value in data set [2] was more than 300 µM.

In the case of `C=C1CCN([C@@H](CC(C)C)C(=O)NCC2CCCCC2)S(=O)(=O)c2ccccc21` [Compound 9g, (S)-N-(Cyclohexylmethyl)-4-methyl-2-(5-methylene-1,1-dioxido-4,5-dihydrobenzo[f][1,2]thiazepin-2(3H)-yl) pentanamide], the concentration for half-maximal inhibition (IC50) in data set [1] was determined as 16.6 µM. In addition, the “Cytotoxicity (SH-SY5Y cells, 24 h)” value in data set [2] was 101 ± 5 µM.

`C=C1CCN([C@H](CC(C)C)C(=O)NCc2ccc(Cl)c(Cl)c2)S(=O)(=O)c2ccccc21` [Compound 10a, (R)-N-(3,4-Dichlorobenzyl)-4-methyl-2-(5-methylene-1,1-dioxido-4,5-dihydrobenzo[f][1,2]thiazepin-2(3H)-yl) pentanamide]: the IC50 in data set [1] was determined as 0.98 µM. Moreover, the “Cytotoxicity (SH-SY5Y cells, 24 h)” value in data set [2] was more than 300 µM.

In the case of `C=C1CCN([C@H](CC(C)C)C(=O)NCc2ccccc2)S(=O)(=O)c2ccccc21` [Compound 10b, (R)-N-Benzyl-4-methyl-2-(5-methylene-1,1-dioxido-4,5-dihydrobenzo[f][1,2]thiazepin-2(3H)-yl)pentanamide], in data set [1], the IC50 amounted to 12.7 µM. Moreover, in data set [2], the “Cytotoxicity (SH-SY5Y cells, 24 h)” value amounted to 87 ± 2 µM.

`C=C1CCN([C@H](CC(C)C)C(=O)NCc2ccc(Cl)cc2)S(=O)(=O)c2ccccc21` [Compound 10c, (R)-N-(4-Chlorobenzyl)-4-methyl-2-(5-methylene-1,1-dioxido-4,5-dihydrobenzo[f][1,2]thiazepin-2(3H)-yl) pentanamide]: in data set [3], the “Inhibition of CaMK2γ enzyme activity (in words)” value is reported as “did not significantly inhibit”. Besides, the half-inhibitory concentration (IC50) in data set [1] was determined as 3 µM. The “Inhibition of DAPK1 enzyme activity (in words)” value in data set [4] is “did not significantly inhibit”. In addition, in data set [2], the “Cytotoxicity (SH-SY5Y cells, 24 h)” value is 86 ± 9 µM and the “Cytotoxicity as stated in text” value was “ca. 90 pM”.

As for `C=C1CCN([C@H](CC(C)C)C(=O)NCc2ccc(Cl)c(C(F)(F)F)c2)S(=O)(=O)c2ccccc21` [Compound 10d, (R)-N-(4-Chloro-3-(trifluoromethyl)benzyl)-4-methyl-2-(5-methylene-1,1-dioxido-4,5-dihydrobenzo[f][1,2]thiazepin-2 (3H)-yl)pentanamide], the IC50 in data set [1] amounted to 1.8 µM. In addition, the “Cytotoxicity (SH-SY5Y cells, 24 h)” value in data set [2] is more than 300 µM.

Take `C=C1CCN([C@H](CC(C)C)C(=O)NCc2ccc(C)cc2)S(=O)(=O)c2ccccc21` [Compound 10e, (R)-4-Methyl-N-(4-methylbenzyl)-2-(5-methylene-1,1-dioxido-4,5-dihydrobenzo[f][1,2]thiazepin-2(3H)-yl) pentanamide]: the IC50 in data set [1] is 15.1 µM. Also, the “Cytotoxicity (SH-SY5Y cells, 24 h)” value in data set [2] stood at 64 ± 2.5 µM.

With `C=C1CCN([C@H](CC(C)C)C(=O)NCc2ccc(OC)cc2)S(=O)(=O)c2ccccc21` [Compound 10f, (R)-N-(4-Methoxybenzyl)-4-methyl-2-(5-methylene-1,1-dioxido-4,5-dihydrobenzo[f][1,2]thiazepin-2(3H)-yl) pentanamide], in data set [1], the “Disruption of mHtt-CaM PPI (in words)” value is listed as “lost all mHtt-CaM disruption activity” and the half-maximal inhibitory concentration (IC50) was more than 300 µM. In data set [2], the “Cytotoxicity (SH-SY5Y cells, 24 h)” value was more than 300 µM.

Regarding `C=C1CCN([C@H](CC(C)C)C(=O)NCC2CCCCC2)S(=O)(=O)c2ccccc21` [Compound 10g, (R)-N-(Cyclohexylmethyl)-4-methyl-2-(5-methylene-1,1-dioxido-4,5-dihydrobenzo[f][1,2]thiazepin-2(3H)-yl) pentanamide], the half-maximal inhibitory concentration (IC50) in data set [1] came out at 12.2 µM. Also, the “Cytotoxicity (SH-SY5Y cells, 24 h)” value in data set [2] was 99 ± 4 µM.

For the compound `C=C1CCN([C@H](CC(C)C)C(=O)NCCc2ccc(Cl)c(Cl)c2)S(=O)(=O)c2ccccc21` [Compound 10h], the “Inhibition of CaMK2γ enzyme activity (in words)” value in data set [3] is “did not significantly inhibit”. Moreover, in data set [1], the IC50 amounted to 0.5 µM. For the same compound, in data set [4], the “Inhibition of DAPK1 enzyme activity (in words)” value is “did not significantly inhibit”. For the same compound, in data set [2], the “Cytotoxicity (SH-SY5Y cells, 24 h)” value was more than 300 µM.

In the case of `CC(C)C[C@@H](C(=O)NCc1ccc(Cl)c(Cl)c1)N1CCC(=O)c2ccccc2S1(=O)=O` [Compound 11a, (S) -N-(3,4-Dichlorobenzyl)-2-(1,1-dioxido-5-oxo-4,5-dihydrobenzo[f][1,2]thiazepin-2(3H)-yl)-4-methylpentanamide], the 50% inhibitory concentration (IC50) in data set [1] was determined as 2.14 µM. In data set [2], the “Cytotoxicity (SH-SY5Y cells, 24 h)” value came out at 39.8 µM.

For the compound `CC(C)C[C@@H](C(=O)NCc1ccccc1)N1CCC(=O)c2ccccc2S1(=O)=O` [Compound 11b, (S)-N-Benzyl-2-(1,1-dioxido-5-oxo-4,5-dihydrobenzo[f][1,2]thiazepin-2(3H)-yl)-4-methylpentanamide], in data set [1], the IC50 was determined as 14.6 µM. In addition, the “Cytotoxicity (SH-SY5Y cells, 24 h)” value in data set [2] was 43.8 µM.

With `CC(C)C[C@@H](C(=O)NCc1ccc(Cl)cc1)N1CCC(=O)c2ccccc2S1(=O)=O` [Compound 11c, (S)-N-(4-Chlorobenzyl)-2-(1,1-dioxido-5-oxo-4,5-dihydrobenzo[f][1,2]thiazepin-2(3H)-yl)-4-methylpentanamide], the concentration for half-maximal inhibition (IC50) in data set [1] stood at 11.2 µM. Also, the “Cytotoxicity (SH-SY5Y cells, 24 h)” value in data set [2] was found to be 41.4 µM.

For `CC(C)C[C@@H](C(=O)NCc1ccc(Cl)c(C(F)(F)F)c1)N1CCC(=O)c2ccccc2S1(=O)=O` [Compound 11d, (S)-N-(4-Chloro-3-(trifluoromethyl)benzyl)-2-(1,1-dioxido-5-oxo-4,5-dihydrobenzo[f][1,2]thiazepin-2(3H)-yl)-4-methylpentanamide], the IC50 in data set [1] stood at 2.03 µM. The “Cytotoxicity (SH-SY5Y cells, 24 h)” value in data set [2] is 44.2 µM.

`Cc1ccc(CNC(=O)[C@H](CC(C)C)N2CCC(=O)c3ccccc3S2(=O)=O)cc1` [Compound 11e, (S)-2-(1,1-Dioxido-5-oxo-4,5-dihydrobenzo[f][1,2]thiazepin-2(3H)-yl)-4-methyl-N-(4-methylbenzyl)pentanamide]: the IC50 in data set [1] was found to be 24.5 µM. Further, the “Cytotoxicity (SH-SY5Y cells, 24 h)” value in data set [2] worked out at 43.4 µM.

On to `COc1ccc(CNC(=O)[C@H](CC(C)C)N2CCC(=O)c3ccccc3S2(=O)=O)cc1` [Compound 11f, (S)-2-(1,1-Dioxido-5-oxo-4,5-dihydrobenzo[f][1,2]thiazepin-2(3H)-yl)-N-(4-methoxybenzyl)-4-methylpentanamide], for which, in data set [1], the “Disruption of mHtt-CaM PPI (in words)” value was “retained marginal activity” and the 50% inhibitory concentration (IC50) amounted to 52.6 µM. The “Cytotoxicity (SH-SY5Y cells, 24 h)” value in data set [2] was found to be 44.6 µM.

`CC(C)C[C@@H](C(=O)NCC1CCCCC1)N1CCC(=O)c2ccccc2S1(=O)=O` [Compound 11g, (S)-W-(Cyclohexylmethyl)-2-(1,1-dioxido-5-oxo-4,5-dihydrobenzo[f][1,2]thiazepin-2(3H)-yl)-4-methylpentanamide]: the IC50 in data set [1] is 31 µM. Also, in data set [2], the “Cytotoxicity (SH-SY5Y cells, 24 h)” value turned out to be 40.1 µM.

For the compound `CC(C)C[C@@H](C(=O)NCCc1ccc(Cl)c(Cl)c1)N1CCC(=O)c2ccccc2S1(=O)=O` [Compound 11h, (S)-N-(3,4-Dichlorophenethyl)-2-(1,1-dioxido-5-oxo-4,5-dihydrobenzo[f][1,2]thiazepin-2(3H)-yl)-4-methylpentanamide], the concentration for half-maximal inhibition (IC50) in data set [1] turned out to be 0.97 µM. The “Cytotoxicity (SH-SY5Y cells, 24 h)” value in data set [2] stood at 32.3 µM.
